High-throughput results: PubChem, several laboratories
The list is not random: actives were taken first. Their share in the collection is about 4.1%.
KCNK3 inh: human KCNK3 channel inhibition, primary screen; B-score at 10 µM; 0.84% of 340,000 active; AID 602410; CHO-KCNK3 thallium flux, FluxOR fluorescence; active compounds read low; O14649;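 active = B-score under library mean minus 4 SD, starting fluorescence ratio at most library mean plus 5 SD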;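 also: more negative B-score means stronger inhibition of thallium flux through KCNK3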
Target sequence (O14649 whole entry, looked up): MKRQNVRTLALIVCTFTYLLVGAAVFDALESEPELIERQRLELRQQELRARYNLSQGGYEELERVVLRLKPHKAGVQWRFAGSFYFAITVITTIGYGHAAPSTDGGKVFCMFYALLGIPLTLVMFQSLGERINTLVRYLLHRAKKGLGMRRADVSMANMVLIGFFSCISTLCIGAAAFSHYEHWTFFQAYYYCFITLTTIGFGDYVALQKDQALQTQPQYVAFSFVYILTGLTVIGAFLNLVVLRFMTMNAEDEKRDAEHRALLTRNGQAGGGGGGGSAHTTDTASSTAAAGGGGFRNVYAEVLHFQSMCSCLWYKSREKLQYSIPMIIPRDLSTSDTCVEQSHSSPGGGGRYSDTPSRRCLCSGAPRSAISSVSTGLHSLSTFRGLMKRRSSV
hERG rescue: compounds protecting human hERG from proarrhythmic drug block | CHO-hERG, FluxOR thallium flux, dofetilide IC70 present | activation (rescue from dofetilide block), less the hit threshold, % at 10 µM | 0.51% of 310,000 active | AID 1511;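 active = activation above the mean of controls blocked by dofetilide plus 5 SD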;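 also: thallium influx through hERG after potassium depolarization seen as dye fluorescence rise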
KCNK9 block: inhibitors of human KCNK9 two-pore domain potassium channel; Q9NPC2; HEK293 KCNK9, FluxOR thallium flux fluorescence; active compounds read low; B-score at 10 µM; 1.2% of 310,000 active; AID 488922;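 active = ratio B-score over 3 SD below the library mean, with starting fluorescence within 5 SD of its mean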;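 also: negative B-score means less thallium flux so channel inhibition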
KCNQ1 block: blocks the human KCNQ1 potassium channel; P51787; CHO-K1 KCNQ1, FluxOR thallium flux fluorescence; active compounds read high; B-score at 10 µM; 1.3% of 310,000 active; AID 2642;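 active = compounds whose thallium flux B-score, printed positive for inhibition, exceeds three library SD while starting fluorescence stays within three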;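 also: channel opened by potassium depolarization with thallium stimulus after 20 min compound exposure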
KCNQ1 act: human KCNQ1 channel potentiation or activation; P51787; CHO-K1 KCNQ1, thallium flux FluxOR fluorescence; active compounds read high; B-score at 10 µM; 0.35% of 310,000 active; AID 2648;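 active = fluorescence ratio B-score, a plate-corrected score, at least three library SD, with initial intensity B-score within 5 SD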
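assay system = KCNQ1-transfected CHO-K1 cells | medium = assay buffer with matched DMSO | probe or stimulus = depolarizing K+/Tl+ stimulus, K2SO4 and Tl2SO4 each 12.5 mM in 5x stock | dosing = single dose | incubation = dye 90 min, compound 20 min, room temperature | detection = kinetic FluxOR fluorescence, 10 s baseline plus 110 s post-stimulus | evaluation = ratio B score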
Cl transport mod: modulators of human KCC2 chloride dependent transport; Q9H2X9; KCC2 cells, thallium flux FluoZin-2 fluorescence; B-score of Tl+ flux slope (higher = more flux/activation; lower = inhibition) at 10 µM; 2.2% of 190,000 active;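 active = thallium flux slope and its plate-corrected score both differing from the plate sample mean at a set confidence after two filtering rounds, in either direction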;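 also: slope of fluorescence scaled to starting intensity during 10 to 20 s after thallium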
* marks the source's active call; other numbers are inactive results; i = inactive; x = no result given.

SMILES	KCNK3 inh	hERG rescue	KCNK9 block	KCNQ1 block	KCNQ1 act	Cl transport mod
CCN(CCCNC(=O)c1cc2c(-c3cccc(OC)c3)nn(C)c2s1)Cc1ccccc1	i	-13	i	i	i	x
S=C(NCCc1ccccc1)N/N=C/C1CCCCC1	x	-14	i	i	i	1
COc1ccccc1NC(=O)c1cccc(NC(=O)c2ccco2)c1	-9.4*	x	x	x	x	-0.092
COCCN(Cc1nc2ccccc2c(=O)[nH]1)C(=O)COc1cccc(C(C)=O)c1	i	x	x	x	x	x
CCn1c(-c2cc(-c3ccc(OC(C)C)cc3)nc3ccccc23)n[nH]c1=S	i	-20	i	6*	i	2
CCN(Cc1ccccc1)C(=O)CN1C(=O)COc2ccc(S(=O)(=O)N3CCCCCC3)cc21	i	-15	i	i	i	x
CCNC(=S)Nc1scc(-c2ccccc2)c1C(=O)OCC	i	6.0*	i	i	23*	42*
COc1cc(OC)c(N2CC(C(=O)Nc3cccc(C(=O)NC4CC4)c3)CC2=O)cc1Cl (stereo not given)	i	x	x	x	x	x
CCCCn1c(-c2csc(C(C)C)c2)n[nH]c1=S	i	5.0*	i	i	i	21*
Cc1ccsc1/C=N/NC(=O)c1ccccn1	i	4.7*	i	i	i	0.32
CC(c1ccccc1)N(CCC(c1ccccc1)C1CCOC(C)(C)C1)C(=O)c1ccco1 (stereo not given)	i	-37	i	9*	i	-2.3
CCOc1ccc(CCNC(=O)COC(=O)c2cccc(S(=O)(=O)N3CCCCC3)c2)cc1OCC	i	-18	-7.9*	i	i	x
CCC(Sc1ncccc1C(=O)Oc1cccc([N+](=O)[O-])c1)C(=O)Nc1ccccc1OC (stereo not given)	i	-8	-7.9*	i	i	-0.42
Cc1cccc(C)c1OCc1cc(C(=O)N2CCN(C3CCCC3)CC2)no1	i	-18	i	i	i	x
CCOC(=O)C1=NN(C(=O)Cc2ccccc2)C(O)(c2ccc(Cl)cc2)C1 (stereo not given)	i	-6	i	i	i	1.3
COc1ccc(NC(=S)N2c3ccccc3CC2C)cc1OC (stereo not given)	i	-6	i	i	i	-0.22
CCOc1ccccc1NC(=O)NC1CC2CCCC(C1)N2Cc1nnnn1CCc1ccccc1 (stereo not given)	-9.1*	-7	i	i	i	-1.7
COc1ccc(-c2csc(=Nc3c(C)n(C)n(-c4ccccc4)c3=O)n2C(C)(C)C)cc1	i	5.1*	i	i	i	-0.36
S=c1[nH]c2cc(Cl)ccc2s1	i	55*	i	i	74*	24*
CCCCCCCCCCCCCCCCCCNc1ccn(C2OC(COP(=O)(O)OCC3OC(n4cc(F)c(=O)[nH]c4=O)CC3O)C(O)C2O)c(=O)n1 (stereo not given)	i	x	x	x	x	x
Cc1cc(N/N=C2\CC(C)CC(C)(C)C2)nc2ccccc12 (stereo not given)	i	-24	i	14*	i	1.1
COc1ccc(N=Nc2nc(-c3ccccc3)c(-c3ccccc3)[nH]2)cc1	i	-6	i	6*	i	-1
O=C(N/N=C\c1c(O)ccc2ccccc12)c1ccc(S(=O)(=O)N2CCCCC2)cc1	i	-15	i	6*	i	i
COc1ccc(C(=O)N(C)Cc2ccc(C)o2)cc1OC1CCN(C(C)=O)CC1	i	-9	i	i	i	x
COc1cccc(C2CC(c3cccs3)=NN2C(=O)CSc2nc3ccccc3s2)c1OC (stereo not given)	i	-13	i	i	i	0.62
SMILES	KCNK3 inh	hERG rescue	KCNK9 block	KCNQ1 block	KCNQ1 act	Cl transport mod
Cc1c(C)n(Cc2ccccc2)c2ccc(C(=O)O)cc12	i	-8	i	i	i	x
N#CC1=C(SCC(=O)c2cc3ccccc3oc2=O)NC(=O)C(C#N)C12CCCC2 (stereo not given)	i	-11	i	7*	i	-1.4
CCc1nnc(NC(=O)c2cccc(S(=O)(=O)N3CCN(c4ccccc4)CC3)c2)s1	i	5.5*	i	i	i	-0.82
CCN(C(=O)COC(=O)CN1C(=O)c2ccccc2C1=O)c1ccccc1	i	x	x	x	x	x
CCC(c1nnnn1CCOC)N(Cc1ccc(C)cc1)Cc1cc2cc(OC)ccc2[nH]c1=O (stereo not given)	i	-7	i	i	i	-3.1*
CCCCn1c(=N)n(CC(=O)C(C)(C)C)c2ccccc21	i	-4	i	i	i	x
CCCCn1c(N)c(N(CC(C)C)C(=O)CSCc2cccc(C)c2)c(=O)[nH]c1=O	i	-20	i	i	i	x
Oc1ccc(-c2nnc(-c3ccccc3)c(-c3ccccc3)n2)cc1	x	-9	i	i	i	0.13
Cc1nc(C(=O)N2CCC(n3nccc3NC(=O)Nc3ccccc3Cl)CC2)cs1	i	-1	i	i	i	x
CCN1C(=O)[C@@H]2[C@@H](c3ccc(-c4ccc(C(C)=O)cc4)c(OC)c3)N3CCC[C@@]3(C(=O)OC)[C@@H]2C1=O	i	x	x	x	x	x
COC(=O)c1sccc1NC(=O)c1cc2c(s1)CCCC2	i	-9	-6.7*	i	i	0.51
COCCn1c(SCC(=O)Nc2sccc2C(N)=O)nc2cc(Cl)ccc2c1=O	-9.2*	-14	i	i	i	-0.36
Cc1ccc(C)c(-c2nnc(NC(=O)CCS(=O)(=O)c3ccc(F)cc3)o2)c1	i	-4	i	i	i	x
CC(=O)NC(=S)c1c(N)n(Cc2ccccc2)c(=O)n(C)c1=O	x	-5	i	i	i	3.9*
COc1ccc(-n2c(C)cc(C(=O)CCl)c2C)cc1	i	-19	i	i	8*	-3.4
CC(C)(C)c1cc(C(F)(F)F)n2ncc(-c3ccccc3)c2n1	i	-7	i	i	i	0.041
CC(C)CN(C(=O)COC(=O)c1ccc2c(c1)OCO2)c1c(N)n(Cc2ccccc2)c(=O)[nH]c1=O	i	-5	i	i	i	x
Cc1ccc(C(=O)N/N=C\c2ccc(-c3ccc([N+](=O)[O-])cc3)o2)cn1	i	-5	i	i	i	-2.4
CC1CCC(NC(=O)c2cc3ccccc3cc2O)CC1 (stereo not given)	-11*	x	x	x	x	x
O=C(CN1C(=O)CSCC1=O)Nc1ccc2c(c1)OCO2	i	4.7*	i	i	i	0
COc1cc2c(cc1OC)CN(C(=O)c1sccc1C)CC2	i	8.7*	i	i	i	0.0082
